Activity calls are given as the source filed them. The calls are words filed in the database; no cut-off is given here.
What was measured:
MKN-45 [1] = test: Antiproliferative activity against human MKN45 cells assessed as cell viability at 100 nM after 72 hrs by MTT assay relative to control; type: functional; conditions: MKN-45, 72 h, read-out: Activity
Summary of the method: (§1)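 Single-concentration MTT screen. Log-phase cells in DMEM with 10% FCS were treated for 72 h in 96-well plates. After MTT and DMSO, absorbance was read at 570 nm. Viability was calculated relative to control as mean ± SD of three independent experiments.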

KB [2] = test: Antiproliferative activity against human KB cells assessed as cell viability at 100 nM after 72 hrs by MTT assay relative to control; type: functional; conditions: read-out: Activity; summary of the method: as §1
KB [3] = test: Antiproliferative activity against human KB cells after 72 hrs by MTT assay; type: functional, cell-based
Summary of the method: (§2)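 Cells grown in DMEM with 10% heat-inactivated FCS, penicillin and streptomycin, at 37°C in 5% CO₂, and used in log phase. Cells were seeded in 96-well plates and exposed to compound for 72 h. MTT was added, then DMSO, and OD was read at 570 nm. Survival rate was calculated and IC50 taken as 50% growth inhibition.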

MKN-45 [4] = test: Induction of apoptosis in human MKN45 cells assessed as increase in cleaved PARP expression at 5 to 10 uM after 48 hrs by Western blot method; type: functional, cell-based
Summary of the method: (§3)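 MKN45 cells (2×10⁵) were treated with 5 or 10 µM. Lysates were run by electrophoresis and transferred to PVDF. Blots were probed overnight at 4°C for Bax, BCL2, PARP and β-actin (loading control), then with HRP secondary, and detected by ECL. Band density was scored in arbitrary units; three experiments.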

[5] = Antiproliferative activity against human KBV cells after 72 hrs by MTT assay; type: functional, cell-based; summary of the method: as §2
MKN-45 [6] = test: Cell cycle arrest in human MKN45 cells assessed as apoptotic cell accumulation at 10 uM after 48 hrs by propidium iodide staining based flow cytometry (reference value: 1.51%); type: functional
Summary of the method: (§4)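 MKN45 cells were plated at 2×10⁵ cells/well in 6-well plates and exposed for 24 and 48 h. Cells were harvested, fixed and stained with propidium iodide (50 µg/mL). DNA content was read by FACScan flow cytometry for phase distribution. The sub-G0/G1 fraction was taken as apoptotic.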

MKN-45 [7] = test: Induction of apoptosis in human MKN45 cells assessed as increase in Bax/Bcl2 expression ratio at 5 to 10 uM after 24 hrs by Western blot method; type: functional, cell-based; summary of the method: as §3
KB [8] = test: Antiproliferative activity against human KB cells assessed as cell viability at 10 uM after 72 hrs by MTT assay relative to control; type: functional; conditions: read-out: Activity; summary of the method: as §1
MKN-45 [9] = test: Cell cycle arrest in human MKN45 cells assessed as apoptotic cell accumulation at 10 uM after 24 hrs by propidium iodide staining based flow cytometry (reference value: 1.51%); type: functional; summary of the method: as §4
MKN-45 [10] = test: Antiproliferative activity against human MKN45 cells assessed as cell viability at 10 uM after 72 hrs by MTT assay relative to control; type: functional; conditions: MKN-45, 72 h, read-out: Activity; summary of the method: as §1
MKN-45 [11] = test: Induction of apoptosis in human MKN45 cells assessed as increase in Bax expression at 5 to 10 uM after 24 hrs by Western blot method; type: functional, cell-based; summary of the method: as §3
MKN-45 [12] = test: Induction of mitochondrial membrane potential loss in human MKN45 cells at 5 to 10 uM after 24 hrs by JC-1 staining based flow cytometry; type: functional, cell-based
Summary of the method: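 MKN45 cells were plated at 2×10⁵ cells/well in 6-well plates and exposed to indicated concentrations for 24 h. They were stained with JC-1 for 20 min, and the change in mitochondrial membrane potential was measured by flow cytometry; three experiments.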

AGS = test: Antiproliferative activity against human AGS cells after 72 hrs by MTT assay; type: functional, cell-based; summary of the method: as §2
HeLa = test: Antiproliferative activity against human HeLa cells after 72 hrs by MTT assay; type: functional, cell-based; summary of the method: as §2
MKN-45 [13] = test: Cell cycle arrest in human MKN45 cells assessed as accumulation at S-phase at 10 uM after 24 hrs by propidium iodide staining based flow cytometry (reference value: 15%); type: functional; summary of the method: as §4
BGC-823 = test: Antiproliferative activity against human BGC823 cells after 72 hrs by MTT assay; type: functional, cell-based; conditions: BGC-823, 72 h; summary of the method: as §2
MKN-45 [14] = test: Cell cycle arrest in human MKN45 cells assessed as accumulation at G2/M-phase at 10 uM after 24 hrs by propidium iodide staining based flow cytometry (reference value: 19%); type: functional; summary of the method: as §4
MKN-45 [15] = test: Induction of apoptosis in human MKN45 cells assessed as decrease in Bcl2 expression after 24 hrs by Western blot method; type: functional, cell-based; summary of the method: as §3
MKN-45 [16] = test: Cell cycle arrest in human MKN45 cells assessed as accumulation at G1-phase at 10 uM after 48 hrs by propidium iodide staining based flow cytometry (reference value: 67%); type: functional; summary of the method: as §4
MKN-45 [17] = test: Cell cycle arrest in human MKN45 cells assessed as accumulation at G1-phase at 10 uM after 24 hrs by propidium iodide staining based flow cytometry (reference value: 67%); type: functional; summary of the method: as §4
A549 = test: Antiproliferative activity against human A549 cells after 72 hrs by MTT assay; type: functional, cell-based; conditions: A549, 72 h; summary of the method: as §2
MKN-45 [18] = test: Cell cycle arrest in human MKN45 cells assessed as accumulation at S-phase at 10 uM after 48 hrs by propidium iodide staining based flow cytometry (reference value: 15%); type: functional; summary of the method: as §4
MKN-45 [19] = test: Cell cycle arrest in human MKN45 cells assessed as accumulation at G2/M-phase at 10 uM after 48 hrs by propidium iodide staining based flow cytometry (reference value: 19%); type: functional; summary of the method: as §4
MKN-45 [20] = test: Antiproliferative activity against human MKN45 cells after 72 hrs by MTT assay; type: functional, cell-based; conditions: MKN-45, 72 h; summary of the method: as §2

Which viability at 0.1 µM (MKN-45 [1]) does the source give for `CC(=O)O[C@H]1C(=O)[C@@]2(C)[C@H]([C@H](OC(=O)c3ccccc3)[C@]3(O)C[C@H](OC(=O)[C@H](O)[C@@H](NC(=O)c4ccccc4)c4ccccc4)C(C)=C1C3(C)C)[C@]1(OC(C)=O)CO[C@@H]1C[C@@H]2O` [PACLITAXEL] here?
Its viability at 0.1 µM is 23%.

And the viability at 0.1 µM (KB [2])?
Its viability at 0.1 µM is 15%.

For `CCN/C(=N/CCCN(C)C)OC(=O)c1ccccc1C(=O)OC[C@]1(C)C(=O)CC[C@@]2(C)[C@H]1CC[C@]1(C)[C@@H]2CC=C2[C@@H]3CC(C)(C)CC[C@]3(C(=O)OCc3ccccc3)CC[C@]21C`, which IC50 (KB [3]) is on record?
The IC50 was 4.75 µM.

What about the Activity (MKN-45 [4]) of the same compound?
The Activity was “Active”.

What about the IC50 [5] of the same compound?
Its IC50 is 8.05 µM.

And the Activity (MKN-45 [6])?
The Activity was 38.68%.

What about the Activity (MKN-45 [7]) of the same compound?
Its Activity is “Active”.

What about the viability at 10 µM (KB [8]) of the same compound?
Its viability at 10 µM is 26%.

And the Activity (MKN-45 [9])?
Its Activity is 2.47%.

What about the viability at 10 µM (MKN-45 [10]) of the same compound?
Its viability at 10 µM is 7%.

And the Activity (MKN-45 [11])?
Its Activity is “Active”.

What about the Activity (MKN-45 [12]) of the same compound?
Its Activity is “Active”.

What about the IC50 (AGS) of the same compound?
Its IC50 is 4.4 µM.

And the IC50 (HeLa)?
Its IC50 is 4.22 µM.

And the Activity (MKN-45 [13])?
Its Activity is 11%.

And the IC50 (BGC-823)?
The IC50 was 5.15 µM.

What about the Activity (MKN-45 [14]) of the same compound?
The Activity was 21%.

What about the Activity (MKN-45 [15]) of the same compound?
The Activity was “Dose-dependent effect”.

What about the Activity (MKN-45 [16]) of the same compound?
Its Activity is 54%.

And the Activity (MKN-45 [17])?
Its Activity is 68%.

What about the IC50 (A549) of the same compound?
The IC50 was 6.3 µM.

And the Activity (MKN-45 [18])?
Its Activity is 16%.

And the Activity (MKN-45 [19])?
Its Activity is 31%.

And the IC50 (MKN-45 [20])?
Its IC50 is 7 µM.
